# Most compounds without a hit are left out; they make up all but 2.3% or so of the library.
# SUMO1-SIM PPI – alters human SUMO1 binding to SIM partners; P63165; SUMO1 binding to a labelled peptide, TR-FRET, 1 h; inhibition, % at 20 µM; 0.33% of 360,000 active; in the data active = inhibition above about 37%
# Target sequence (P63165 whole entry, looked up): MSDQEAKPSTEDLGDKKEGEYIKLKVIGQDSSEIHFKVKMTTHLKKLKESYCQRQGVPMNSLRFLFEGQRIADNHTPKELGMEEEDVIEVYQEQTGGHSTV
# Scp1 inh – inhibitors of human Scp-1 phosphatase | inhibition, % at 20 µM | 0.88% of 340,000 active | Recombinant Scp1, phosphopeptide, malachite green phosphate absorbance;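 active = inhibition above about 50% at 20 µM, limit read from the data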
# Target sequence (Q9GZU7 76-261 limits assumed): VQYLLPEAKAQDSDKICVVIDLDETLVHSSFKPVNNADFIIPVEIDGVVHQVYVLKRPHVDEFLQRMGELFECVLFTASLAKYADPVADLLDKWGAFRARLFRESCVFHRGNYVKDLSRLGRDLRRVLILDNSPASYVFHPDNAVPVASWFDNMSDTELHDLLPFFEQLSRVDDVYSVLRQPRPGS
#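 Times: enzyme reaction 45 min at room temperature, colour 5 min, stabilisation 30 min. Material: SCP-1 catalytic fragment, aa 76-261. Medium: Acidic Tris acetate buffer with magnesium and detergent. Signal: colorimetric free-phosphate detection, absorbance 630 nm. Read-out basis: % inhibition of SCP-1 phosphate liberation. Reagent: Phosphorylated 17-residue peptide substrate.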
# DNMT1 inh – blocks human DNA methyltransferase DNMT1; P26358; DNMT1 molecular beacon, Hinp1I cleavage, fluorescence; inhibition (reported as % activation of signal), % at 10 µM; 0.83% of 360,000 active; AID 588458; in the data active = inhibition above about 50%
# LMPTP block – LMPTP (human) inhibition; 0.22% of 360,000 active; recombinant LMPTP-A, OMFP fluorogenic substrate, fluorescence intensity; inhibition, % at 20 µM;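 active = compounds that cut the enzyme signal by at least half of the control window in the single-dose screen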
# Target sequence (P24666 whole entry, looked up): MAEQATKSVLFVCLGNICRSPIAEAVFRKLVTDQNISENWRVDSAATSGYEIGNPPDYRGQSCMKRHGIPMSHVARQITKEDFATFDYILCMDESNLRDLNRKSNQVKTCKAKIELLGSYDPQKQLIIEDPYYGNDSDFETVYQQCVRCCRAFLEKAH
#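 material = LMPTP-A | quantity = 0.625 nM enzyme | reagent = OMFP substrate, 400 µM final | buffer or medium = Bis-Tris pH 6.0, DTT, detergent | detection = endpoint fluorescence intensity from OMFP dephosphorylation | dosing = single 20 µM dose | read-out basis = % inhibition relative to no-enzyme and uninhibited control wells | control set = no-enzyme and uninhibited controls | timing = 50 min at room temperature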
# NadD inh – inhibitors of Staphylococcus aureus NadD. purified NadD enzyme, colorimetric absorbance read-out. inhibition, % at 20 µM. 0.78% of 360,000 active. AID 602399; in the data active = inhibition above about 26%
# STEP inh – blocks human striatal-enriched tyrosine phosphatase | recombinant STEP, OMFP fluorogenic substrate, fluorescence | 0.25% of 360,000 active | AID 588621 | inhibition, % at 20 µM | P54829;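 active = inhibition at 20 µM, scaled per plate between control wells, above about 37%, limit read from the data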
#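 Measure: Control-normalized % inhibition with plate pattern correction | Test system: STEP phosphatase, cell-free reaction | Medium: pH 6.0 Bis-Tris with DTT and Tween 20 | Technique: Fluorescence, 480/540 nm | Times: Reaction 20 min, ambient temperature | Doses: Single compound dose of 20 µM, 1% DMSO final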
# Scp-1 conf – Scp-1 (human) inhibition, single-dose confirmed. shares compounds with Scp1 inh. inhibition, % at 20 µM. 61% of 2,500 active. AID 540281. recombinant SCP-1 catalytic domain, phosphate release, malachite green absorbance
# Scp-1 MG ctr – interferes with malachite green readout, flagging false Scp-1 hits | shares compounds with Scp1 inh | Colorimetric interference counterscreen, malachite green absorbance 630 nm | apparent inhibition (interference), % at 20 µM | 2,500 tested, under 10 active | AID 540313;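 note: compounds added after enzyme reaction finished so only phosphate colour detection is probed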
# Scp1 DSF – validation of human Scp-1 inhibitors by thermal shift binding; thermal shift relative to vanadate control, % at 40 µM; Recombinant SCP1, Sypro Orange thermal shift Tm; 25% of 1,500 active; shares compounds with Scp1 inh;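 active = substances whose mean melting-temperature shift, as a percentage of the reference inhibitor's shift, reaches about 5.3%, limit read from the data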
# Hits are given with their value; n = inactive; x = not tested or not shown.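 Rule for the calls, unless noted: active = inhibition of at least 30% at 20 µM; inactive = the rest.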
SMILES,SUMO1-SIM PPI,Scp1 inh,DNMT1 inh,LMPTP block,NadD inh,STEP inh,Scp-1 conf,Scp-1 MG ctr,others
COc1ccc(NC(=O)CCNC(=O)c2ccco2)cc1Cl,n,n,n,n,n,n,x,x,
Cc1cccc(N=C2NN=C(c3ccc4c(c3)OCCO4)CS2)c1,n,n,n,n,n,n,x,x,
N#CC1(NC(=O)COC(=O)c2ccccc2[N+](=O)[O-])CCCCC1,n,n,n,n,n,n,x,x,
Cc1ccc(NC(=O)CSc2nc3[nH]ncc3c(=O)[nH]2)cc1Cl,n,58.2,n,n,n,n,n,n,
N#C/C(=C/c1ccc(OCc2ccc(C(=O)O)cc2)cc1)C(=O)Nc1ccccc1,n,71,n,n,n,n,82,n,Scp1 DSF=n
O=C(O)c1ccc([N+](=O)[O-])c(CS(=O)(=O)c2ccc(Cl)cc2)c1,n,66.2,n,n,n,n,n,n,
COc1ccc(Cn2c(C3CCCCC3)nc3c(c(=O)c4ccccc4n3C)c2=O)cc1,x,87,x,x,x,x,55,n,Scp1 DSF=n
O=C1CCC[C@@H]2C=C[C@H](c3ccc(Br)cc3)[C@H]3CCN1[C@@H]32,n,x,x,n,n,x,x,x,
O=c1/c(=C/c2ccccn2)sc2nc3ccccc3n12,n,n,n,n,n,n,x,x,
CCN(C(=O)COC(=O)c1[nH]c(C)c(C(C)=O)c1C)C1CCS(=O)(=O)C1 (centres undefined),n,69.9,n,n,n,n,n,n,
COc1cccc(/C=C2\SC(=S)N(CCCC(=O)Nc3cccc(C(=O)O)c3)C2=O)c1,n,x,n,n,n,n,x,x,
C[N+]1(C2CCC3CCCC2C3O)CCCC1 (centres undefined),n,92.8,n,n,n,n,76.1,n,Scp1 DSF=n
COc1ccc(C(C(=O)NCC2CCCO2)N(C(=O)c2snc(C(N)=O)c2N)c2ccccc2C)cc1OC (centres undefined),n,n,n,n,n,n,x,x,
Cc1cc(C(=O)N/N=C/C=C/c2ccc(Br)cc2)n[nH]1,n,52,n,n,n,n,65,n,Scp1 DSF=n
O=C(NCc1ccco1)c1cc(-c2cccs2)nc2ccccc12,n,n,n,n,n,n,x,x,
CCOc1ccc(C(=O)CCCC(=O)c2ccc(OCC)cc2)cc1,n,77,n,n,n,n,n,n,
O=C(CSc1nnc(COc2ccccc2)n1Cc1ccco1)NCc1ccco1,n,87.6,n,n,n,n,67.3,n,Scp1 DSF=n
Cc1cccc(C(=O)NCC(=O)NC(C)c2ccc(-n3ccnc3)cc2)c1 (centres undefined),n,n,n,n,n,n,x,x,
Cc1cc(C)n(-c2nc3ccccc3s2)n1,n,n,n,n,n,n,x,x,
Oc1ccc(Br)cc1-c1cc(-c2ccccc2)n[nH]1,n,n,n,n,n,n,x,x,
Cc1cc(Br)ccc1NC(=O)CN(C)C(=O)Cn1c(=O)cnc2ccccc21,n,96.4,n,n,n,n,88.6,n,Scp1 DSF=n
CCC(C)(C)n1nnnc1C(c1ccc(C)cc1)N(Cc1ccco1)Cc1cccs1 (centres undefined),n,107,n,n,n,n,n,n,
COC(=O)c1ccc(N/N=C/c2cc([N+](=O)[O-])cc(OC)c2O)cc1,n,n,n,n,n,n,x,x,
O=C(COC(=O)c1cncc(Br)c1)NC12CC3CC(CC(C3)C1)C2,n,x,n,n,n,n,x,x,
CCCCNC(=O)c1nc(C2CCN(S(=O)(=O)c3ccccc3)CC2)oc1-c1cccc(C(F)(F)F)c1,n,x,n,n,n,n,x,x,
SMILES,SUMO1-SIM PPI,Scp1 inh,DNMT1 inh,LMPTP block,NadD inh,STEP inh,Scp-1 conf,Scp-1 MG ctr,others
COc1cc(NC(=O)COc2ccc(Cl)cc2)ccc1NC(=O)C(C)C,n,n,n,n,n,n,x,x,
C[C@H](CO)N1C[C@H](C)[C@@H](CN(C)Cc2ccncc2)Oc2c(NC(=O)c3ccncc3)cccc2C1=O,n,n,n,n,n,n,x,x,
CCN(CC)S(=O)(=O)c1cccc(C(=O)OCC(=O)NC(C)c2ccccc2)c1 (centres undefined),n,n,n,n,n,n,x,x,
O=c1c2c(nc3cc(-c4ccccc4)[nH]n13)CCS2,n,n,n,n,n,n,x,x,
N#Cc1c(N)nc2c(c1N)CC(CO)O2 (centres undefined),n,56,n,n,n,n,n,n,
COc1ccc(/C=C(\C#N)C(=O)Nc2ccc3[nH]c(=O)[nH]c3c2)cc1,n,111,n,n,n,n,66,n,Scp1 DSF=n
Cn1cc(/C=N/NC(=O)c2cccc([N+](=O)[O-])c2)c2ccccc21,n,n,n,n,n,n,x,x,
CNC(=O)c1ccsc1NC(=O)C1CCCN1S(=O)(=O)c1cccs1 (centres undefined),n,n,n,n,n,n,x,x,
CC(=O)Nc1ccc(/C(C)=N/NC(=O)c2ccc(COc3ccccc3Cl)o2)cc1,n,104.0,n,n,n,n,65.1,n,Scp1 DSF=n
O=C(CC1Sc2ccccc2NC1=O)Nc1cccc(C(=O)O)c1 (centres undefined),n,59.9,n,n,n,n,36.3,n,Scp1 DSF=n
CC1CCN(S(=O)(=O)c2ccc(NC(=O)Cc3cccs3)cc2)CC1,n,77.3,n,n,n,n,59.9,n,Scp1 DSF=5.8
COc1ccc(NC(=O)c2cc3c(COC(C)=O)cnc(C)c3oc2=Nc2cccc(C(=O)O)c2)c(OC)c1,n,89,n,n,n,98,64,n,Scp1 DSF=n
O=C(C[C@H]1C/C=C\C[C@@H](Cc2ccc(F)cc2)C(=O)O[C@@H](c2ccccc2)CNC1=O)N[C@@H](CO)Cc1ccccc1,n,n,n,n,n,n,x,x,
CCOC(=O)C1CCN(C(=O)CCCCn2c(=O)[nH]c3ccccc3c2=O)CC1,n,68,n,n,n,n,n,n,
O=C(Nc1cccc([N+](=O)[O-])c1)Nc1cccc([N+](=O)[O-])c1,n,69.3,n,n,n,n,66.0,n,Scp1 DSF=17.4
CCCCNC(=O)C(NC(=O)c1ccc2ccccc2c1)C(=O)c1ccccc1 (centres undefined),n,x,x,n,x,x,x,x,
CN(C)S(=O)(=O)c1cccc(C(=O)OCC(=O)Nc2sccc2C(N)=O)c1,n,56.9,n,n,n,n,n,n,
CN(C)CCNC(=O)c1ccc(Sc2ccc(Br)cc2)c([N+](=O)[O-])c1,n,n,n,n,n,n,x,x,
O=C1c2ccccc2C(=O)N1c1nc2nccc(-c3ccccc3)n2n1,n,101.3,n,n,n,n,n,n,
CCn1c(C)nc2cc(C(=O)N/N=C/c3ccc(N4CCOCC4)cc3)ccc21,n,n,n,n,n,n,x,x,
Cc1ccc(NC(=O)CC(=O)Nc2ccc(C)c(C)c2)cc1C,n,62.2,n,n,n,n,82.2,n,Scp1 DSF=n
CN1C2CCC1/C(=C\c1ccc(F)cc1)C(=O)/C2=C/c1ccc(F)cc1,n,n,n,n,n,n,x,x,

# Bioassay records: PubChem, Sanford-Burnham Center for Chemical Genomics
